High-throughput results: PubChem BioAssay, Johns Hopkins Ion Channel Center
Hits are enriched below; roughly 2.3% of the tested compounds scored in any of these assays.
TRPC6 inhibitor: mouse TRPC6 channel inhibition | Q61143 | HEK293-TRPC6, membrane potential dye, ACh-evoked depolarization; hits give low values | B-score at 10 µM | 1.1% of 310,000 active | AID 2553;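 active = B-score under library mean minus 3 SD, initial fluorescence not abnormally high, positive integrated signal ratio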;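 also: B-score derived from integrated fluorescence ratio over the kinetic read; more negative B-score means stronger inhibition of depolarization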
TRPC4 act: TRPC4 (mouse) channel activation; Q9QUQ5; HEK293 TRPC4beta/mu-opioid, Fluo4 calcium fluorescence; hits give high values; B-score at 10 µM; 0.49% of 310,000 active;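 active = B-score above 5 SD of library B-scores, and initial fluorescence ratio not above library mean plus 5 SD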;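 also: positive B-score marks a calcium rise read as TRPC4 activation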
Target sequence (Q9QUQ5 whole entry, looked up): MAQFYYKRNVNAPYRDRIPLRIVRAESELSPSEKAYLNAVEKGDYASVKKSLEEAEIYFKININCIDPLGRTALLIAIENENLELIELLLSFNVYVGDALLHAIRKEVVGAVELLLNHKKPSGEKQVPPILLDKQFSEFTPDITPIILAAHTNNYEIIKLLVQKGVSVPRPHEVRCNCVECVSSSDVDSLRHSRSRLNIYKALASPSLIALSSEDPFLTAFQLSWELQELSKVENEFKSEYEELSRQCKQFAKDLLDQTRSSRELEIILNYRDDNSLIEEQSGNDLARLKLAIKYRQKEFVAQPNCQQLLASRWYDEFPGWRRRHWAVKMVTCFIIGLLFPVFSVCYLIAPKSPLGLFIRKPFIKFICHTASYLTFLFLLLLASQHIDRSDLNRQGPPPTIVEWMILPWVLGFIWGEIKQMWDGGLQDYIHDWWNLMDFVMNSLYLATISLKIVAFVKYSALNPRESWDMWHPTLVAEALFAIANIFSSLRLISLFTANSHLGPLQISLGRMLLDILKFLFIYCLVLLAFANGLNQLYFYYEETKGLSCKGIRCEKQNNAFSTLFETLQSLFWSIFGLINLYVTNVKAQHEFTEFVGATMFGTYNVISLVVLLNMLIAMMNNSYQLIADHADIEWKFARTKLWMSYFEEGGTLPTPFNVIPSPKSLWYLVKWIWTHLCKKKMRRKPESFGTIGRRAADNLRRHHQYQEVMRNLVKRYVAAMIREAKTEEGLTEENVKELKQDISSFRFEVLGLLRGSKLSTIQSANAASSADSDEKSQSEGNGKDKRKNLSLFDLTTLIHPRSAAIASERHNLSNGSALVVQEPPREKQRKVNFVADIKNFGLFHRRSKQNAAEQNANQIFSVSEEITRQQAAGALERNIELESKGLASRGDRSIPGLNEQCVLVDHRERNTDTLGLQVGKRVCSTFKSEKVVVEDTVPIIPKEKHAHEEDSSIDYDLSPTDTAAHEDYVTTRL
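Assay system: HEK293 stable line with TRPC4beta plus mu-opioid receptor. Times: dye 45 min RT, read 110 s. Measured by: kinetic Fluo4 calcium fluorescence. Measure: B score of integrated ratio. Controls: assay buffer as low control, maximal DAMGO as high control.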
TRPC4 block: blocks the mouse TRPC4 cation channel; AID 2247; 0.39% of 300,000 active; B-score at 10 µM; HEK293 TRPC4beta/mu-opioid, DAMGO-evoked Fluo4 calcium flux; hits give low values; Q9QUQ5;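 active = B-score over 3 SD under the library average, no early fluorescence shift, positive overall ratio signal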
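Assay system: HEK293 cells with stable TRPC4beta plus mu-opioid receptor expression. Dosing: single dose. Measured by: Fluo4 Ca2+ flux fluorescence. Also added: DAMGO in two steps, submaximal then maximal. Read-out: B score from integrated Fluo4 fluorescence ratio.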
TRPC6 act: activates the mouse TRPC6 cation channel | Q61143 | HEK293-TRPC6 membrane potential dye fluorescence; hits give high values | B-score at 10 µM | 0.13% of 310,000 active;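 active = B-score of the integrated fluorescence ratio above library mean plus 3 SD, and starting fluorescence ratio within library mean plus 5 SD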;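 also: higher score means more depolarization so channel activation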
TRPC4 potent: allosteric potentiators of mouse TRPC4 channel. Q9QUQ5. HEK293 TRPC4beta/mu-opioid, DAMGO EC20, Fluo-4 Ca2+ flux; hits give high values. B-score at 10 µM. 0.42% of 310,000 active;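 active = B-score of calcium response area above 5 SD of library B-scores, with initial fluorescence ratio within 5 SD of library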
TRPC4 sel inh 2: mouse TRPC4 off-target activity of TRPC6 inhibitors, second screen | inhibition, % at 10 µM | HEK293 TRPC4/MOR, membrane potential dye fluorescence; channel activated by saturating DAMGO dose | 42% of 920 active | shares compounds with TRPC6 inhibitor | AID 2776;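 active = compounds whose fluorescence signal differed from control wells by over 3 SD, either direction, in both duplicate plates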
TRPC4 spec: tests whether TRPC6 inhibitors also affect mouse TRPC4 | shares compounds with TRPC6 inhibitor | HEK293 TRPC4/mu-opioid, membrane potential fluorescence | activity change, negative = inhibition, % at 10 µM | 61% of 920 active;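 active = rise or fall in signal beyond 3 SD of buffer-only wells in both replicate plates, either sign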;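 also: integrated kinetic ratio of fluorescence range over baseline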
HEK293 MPD ctr 2-1: parental HEK293 nonspecific activity of TRPC6 inhibitors, second screen; 31% of 920 active; AID 2779; signal change vs control, % at 10 µM; parental HEK293 membrane potential dye fluorescence; maximal acetylcholine challenge after compound addition; shares compounds with TRPC6 inhibitor;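 active = membrane potential signal moving either way by over 3 SD of the maximum-effect control, in both duplicate plates, meaning non-specific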
HEK293 MPD ctr-1: parental HEK293 nonspecific activity of TRPC6 inhibitors; shares compounds with TRPC6 inhibitor; 60% of 920 active; membrane potential signal change, % at 10 µM; parental HEK293 membrane potential dye fluorescence;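 active = membrane potential signal shifting up or down by more than 3 SD of buffer-only wells, on both duplicate plates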
HEK293 MPD ctr-2: checks TRPC6 modulator effects in parental HEK293 cells | shares compounds with TRPC6 inhibitor | AID 488924 | membrane potential signal change, % at 10 µM | 51% of 2,400 active | membrane potential dye fluorescence;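 active = membrane potential signal moves up or down beyond 5 SD from buffer-only wells, on both duplicate plates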
HEK293 MPD ctr 2-2: second check of TRPC6 modulator effects in parental HEK293 cells; shares compounds with TRPC6 inhibitor; membrane potential dye fluorescence; after compound, maximal acetylcholine stimulation; 14% of 2,400 active; inhibition, % at 10 µM;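 active = membrane potential signal drops by more than 5 SD from the mean control signal, in both duplicate plates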
TRPC4 ctr mod: selectivity of TRPC6 modulators against mouse TRPC4; HEK293 TRPC4/mu-opioid, membrane potential fluorescence; shares compounds with TRPC6 inhibitor; percent change from control (negative = decrease, positive = increase), % at 10 µM; 69% of 2,400 active; AID 488927;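 active = membrane potential signal moved up or down beyond 5 SD of buffer control wells, in both duplicate plates, actives on both sides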
TRPC4/MOR inh 2: second selectivity test of TRPC6 modulators against mouse TRPC4; inhibition, % at 10 µM; 55% of 2,400 active; shares compounds with TRPC6 inhibitor; HEK293 TRPC4/mu-opioid, membrane potential dye fluorescence; stimulated with maximal-effect DAMGO;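 active = drop in membrane potential signal beyond 5 SD of the control wells in both duplicate plates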;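 also: TRPC4 counter screen for TRPC6 hits run under conditions tuned for TRPC6 not TRPC4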
TRPC6 inh conf: mouse TRPC6 inhibitor confirmation | shares compounds with TRPC6 inhibitor | HEK293-TRPC6, membrane potential dye, ACh-evoked depolarization | inhibition, % at 10 µM | 43% of 3,300 active;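 active = fluorescence ratio falls more than 5 SD below the full-stimulation control mean, in both duplicate runs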;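 also: integrated fluorescence ratio of peak minus minimum over baseline after agonist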
TRPC6 act conf: confirmation of mouse TRPC6 activators. shares compounds with TRPC6 inhibitor. AID 488961. activation, % at 10 µM. 11% of 2,800 active. HEK293-TRPC6 membrane potential dye fluorescence, FDSS;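 active = ratio signal rise beyond 5 SD above unstimulated control wells' mean, seen in both duplicate runs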
Of the large screens only hits and unclear results are named; the others gave an inactive call (follow-up assays come after a bar, where shown); ! = not active in a repeat.

Cc1ccc(CNc2ccc3c(c2)ncn3C(C)(C)C)cc1	TRPC6 inhibitor -6.8, TRPC4 potent 21 | TRPC4 sel inh 2 52% | TRPC4 spec 12% | HEK293 MPD ctr 2-1 240% | HEK293 MPD ctr-1 inactive | TRPC6 inh conf inactive | TRPC6 act conf inactive
CN1CCN(C2=Nc3c(Cl)cc(Cl)c4cccc2c34)CC1	none
Cc1ccc(N=Cc2cc(Br)cc(Cl)c2O)cc1	none
Cc1ccccc1Nc1c(-c2ccncc2)nc2ccc(Br)cn12	TRPC6 inhibitor -7.02 | HEK293 MPD ctr-2 -131.0% | HEK293 MPD ctr 2-2 inactive | TRPC4 ctr mod -39.0% | TRPC4/MOR inh 2 93.5% | TRPC6 inh conf 63.5% | TRPC6 act conf inactive
CC(C)NCC(O)Cn1c2c(c3ccccc31)CCc1c-2cnn1-c1ccccc1 (configuration not stated)	TRPC6 inhibitor -10 | TRPC4 sel inh 2 28% | TRPC4 spec -23% | HEK293 MPD ctr 2-1 40% | HEK293 MPD ctr-1 -326% | TRPC6 inh conf 85% | TRPC6 act conf inactive
O=C(COc1ccc(Cl)cc1)NCc1ccccc1	none
Cc1cccc2sc(N3CCN(C(=O)c4cccs4)CC3)nc12	TRPC6 inhibitor -5.43 | HEK293 MPD ctr-2 inactive | HEK293 MPD ctr 2-2 inactive | TRPC4 ctr mod 14.0% | TRPC4/MOR inh 2 32.5% | TRPC6 inh conf 47.0%
NCC12CC3CC(C1)CC(c1ccc(Cl)cc1)(C3)C2	TRPC6 inhibitor -7.1, TRPC4 act 61 | TRPC4 sel inh 2 31% | TRPC4 spec inactive | HEK293 MPD ctr 2-1 inactive | HEK293 MPD ctr-1 -136% | TRPC6 inh conf 72% | TRPC6 act conf inactive
Cc1cc2oc3cc(NCCC4CCCN4C)ccc3c(=O)c2cc1C (configuration not stated)	TRPC6 inhibitor -5.9 | HEK293 MPD ctr-2 inactive | HEK293 MPD ctr 2-2 84% | TRPC4 ctr mod -11% | TRPC4/MOR inh 2 76% | TRPC6 inh conf 50% | TRPC6 act conf inactive
CCN1CCC[C@H]1CNC(=O)c1c(O)c(Cl)cc(Cl)c1OC	TRPC6 inhibitor -7.4! | TRPC4 sel inh 2 inactive | TRPC4 spec inactive | HEK293 MPD ctr 2-1 inactive | HEK293 MPD ctr-1 inactive | TRPC6 inh conf inactive | TRPC6 act conf inactive
CCC(c1nnnn1C(C)(C)C)N(Cc1ccco1)Cc1cc2cccc(C)c2[nH]c1=O (configuration not stated)	none
CN(C)CCN(C(=O)c1ccc(C(=O)c2ccccc2)cc1)c1nc2cc3c(cc2s1)OCO3	none
COCCNC(=O)COc1cccc2c1OC(C)(C)C2	none
OC[C@@H](O)[C@H](O)C(/C=N/Nc1ccccc1)=N\Nc1ccccc1	none
CN1CCN(C(=S)Nc2ccc(S(N)(=O)=O)cc2)CC1	none
CCN(CCNC(=O)C1CCN(S(=O)(=O)c2cccc3nsnc23)CC1)c1ccccc1	none
O=S(=O)(c1cccc2cccnc12)N1CCCCC1	none
CN1CCN(CCC(=O)N2c3ccccc3Sc3ccc(Cl)cc32)CC1	none
OCCNCc1cc(Br)ccc1OCc1ccc(Cl)cc1	TRPC6 inhibitor -5.65 | HEK293 MPD ctr-2 101.5% | HEK293 MPD ctr 2-2 inactive | TRPC4 ctr mod 17.0% | TRPC4/MOR inh 2 89.0% | TRPC6 inh conf 45.0%
CC(=O)Nc1ccc(S(=O)(=O)Nc2nc3ccccc3nc2N2CCc3ccccc3C2)cc1	none
C/C(CC(=O)Nc1ccc(Cl)cn1)=N\NC(=O)Cc1cccs1	none
Cc1ccc(C(O)(CCN2CCCCC2)c2ccccc2)cc1 (configuration not stated)	TRPC6 inhibitor -7.1 | TRPC4 sel inh 2 inactive | TRPC4 spec 14.1% | HEK293 MPD ctr 2-1 inactive | HEK293 MPD ctr-1 12.8% | TRPC6 inh conf 61.9%
Cc1nc(SCC(=O)c2ccccc2)c(C#N)c(-c2ccco2)c1C(=O)NCc1ccco1	TRPC6 act 14 | HEK293 MPD ctr-2 220% | HEK293 MPD ctr 2-2 inactive | TRPC4 ctr mod 16% | TRPC4/MOR inh 2 inactive | TRPC6 inh conf inactive | TRPC6 act conf 52%
O=C(Cn1c(-c2ccccc2)c[n+]2ccsc12)c1ccccc1	TRPC6 inhibitor -5.29, TRPC4 block -11 | HEK293 MPD ctr-2 inactive | HEK293 MPD ctr 2-2 inactive | TRPC4 ctr mod 16.5% | TRPC4/MOR inh 2 57.5% | TRPC6 inh conf inactive | TRPC6 act conf inactive
CN(C)c1cc(NC(=O)CNC(C)(C)C)c2ccccc2n1	TRPC6 inhibitor -9.2 | HEK293 MPD ctr-2 -192% | HEK293 MPD ctr 2-2 inactive | TRPC4 ctr mod -36% | TRPC4/MOR inh 2 50% | TRPC6 inh conf inactive | TRPC6 act conf inactive
C/C=C(\C)CN1CCC(n2nccc2NC(=O)c2ccc3c(c2)OCO3)CC1	none
O=C(COC(=O)c1cccc([N+](=O)[O-])c1)NCc1cccs1	none (no result: TRPC4 block)
COc1ccc(S(=O)(=O)N2CCc3cc(OC)c(OC)cc3C2)cc1	TRPC6 inhibitor -7.1 | TRPC4 sel inh 2 inactive | TRPC4 spec inactive | HEK293 MPD ctr 2-1 inactive | HEK293 MPD ctr-1 inactive | TRPC6 inh conf inactive | TRPC6 act conf inactive
COC(=O)c1cc2c(=O)c3ccccc3oc2nc1C	none
